Source: ChEMBL document CHEMBL4706662, “Design and Evaluation of Peptide Dual-Agonists of GLP-1 and NPY2 Receptors for Glucoregulation and Weight Loss with Mitigated Nausea and Emesis” (J Med Chem, 2021)
The source made the active and inactive calls. No cut-off for these calls is given here. Square brackets hold non-standard residues; d marks the D form. Peptide text beside a SMILES is read from it. ξ: configuration not given here. ξF = NC(Cc1ccccc1)C(=O)O

Tests used:
[1] = target: T1, Glucagon-like peptide 1 receptor (Homo sapiens, UniProt P43220); assay: Agonist activity at human GLP-1R expressed in HEK293 cells assessed as stimulation of cAMP accumulation by FRET assay; type: functional, cell-based
T1 sequence (P43220 whole entry): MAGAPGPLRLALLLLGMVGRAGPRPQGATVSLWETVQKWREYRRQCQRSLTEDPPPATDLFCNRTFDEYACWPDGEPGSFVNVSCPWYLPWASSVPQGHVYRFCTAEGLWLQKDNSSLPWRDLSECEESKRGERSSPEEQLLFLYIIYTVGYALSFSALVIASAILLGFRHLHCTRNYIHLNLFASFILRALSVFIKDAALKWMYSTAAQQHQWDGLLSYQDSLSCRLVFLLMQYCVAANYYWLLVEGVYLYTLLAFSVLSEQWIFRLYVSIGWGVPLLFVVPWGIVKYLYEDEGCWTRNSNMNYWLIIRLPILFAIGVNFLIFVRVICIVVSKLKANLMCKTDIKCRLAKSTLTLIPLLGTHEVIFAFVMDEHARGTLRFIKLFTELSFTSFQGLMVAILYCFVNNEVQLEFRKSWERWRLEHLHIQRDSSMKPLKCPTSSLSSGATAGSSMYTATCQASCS

Glucagon receptor = Glucagon receptor (Rattus norvegicus, UniProt P30082); assay: Agonist activity at rat glucagon receptor expressed in HEK293 cells assessed as stimulation of cAMP accumulation by FRET assay; type: functional, cell-based
Glucagon receptor, sequence (P30082 whole entry): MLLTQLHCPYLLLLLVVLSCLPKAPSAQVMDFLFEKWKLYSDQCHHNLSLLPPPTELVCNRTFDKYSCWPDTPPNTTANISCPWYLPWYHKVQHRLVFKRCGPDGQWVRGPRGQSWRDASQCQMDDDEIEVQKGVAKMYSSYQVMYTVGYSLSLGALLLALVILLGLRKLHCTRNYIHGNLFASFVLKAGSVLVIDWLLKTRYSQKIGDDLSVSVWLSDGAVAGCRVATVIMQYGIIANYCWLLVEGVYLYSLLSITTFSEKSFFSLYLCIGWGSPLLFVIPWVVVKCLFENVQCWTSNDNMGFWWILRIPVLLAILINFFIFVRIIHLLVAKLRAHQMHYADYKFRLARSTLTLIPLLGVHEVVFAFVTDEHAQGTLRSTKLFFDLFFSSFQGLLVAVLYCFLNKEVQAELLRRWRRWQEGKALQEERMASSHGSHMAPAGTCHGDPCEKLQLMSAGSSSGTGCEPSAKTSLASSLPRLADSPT

[2] = target: T1, Glucagon-like peptide 1 receptor; assay: Displacement of GLP-1-red from human GLP-1R expressed in CHO-K1 cells by fluorescent competitive binding assay; type: cell-based
[3] = target: T2, Neuropeptide Y receptor type 2 (Homo sapiens, UniProt P49146); assay: Agonist activity at human NPY2R expressed in HEK293 cells assessed as inhibition of adenosine-induced stimulation of cAMP accumulation by FRET assay; type: functional, cell-based
T2 sequence (P49146 whole entry): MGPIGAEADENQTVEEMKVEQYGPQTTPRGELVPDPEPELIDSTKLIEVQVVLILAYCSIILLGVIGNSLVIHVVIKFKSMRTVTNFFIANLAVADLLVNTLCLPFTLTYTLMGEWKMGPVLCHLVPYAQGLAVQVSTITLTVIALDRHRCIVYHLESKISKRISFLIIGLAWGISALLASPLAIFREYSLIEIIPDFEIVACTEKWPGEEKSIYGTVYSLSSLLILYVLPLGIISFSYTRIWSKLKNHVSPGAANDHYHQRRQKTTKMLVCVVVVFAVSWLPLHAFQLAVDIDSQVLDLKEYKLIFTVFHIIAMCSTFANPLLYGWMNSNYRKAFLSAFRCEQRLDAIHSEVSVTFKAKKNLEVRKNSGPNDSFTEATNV

[4] = target: T3, Glucagon-like peptide 1 receptor (Rattus norvegicus, UniProt P32301); assay: Agonist activity at rat GLP-1R expressed in HEK293 cells assessed as stimulation of cAMP accumulation by FRET assay; type: functional, cell-based
T3 sequence (P32301 whole entry): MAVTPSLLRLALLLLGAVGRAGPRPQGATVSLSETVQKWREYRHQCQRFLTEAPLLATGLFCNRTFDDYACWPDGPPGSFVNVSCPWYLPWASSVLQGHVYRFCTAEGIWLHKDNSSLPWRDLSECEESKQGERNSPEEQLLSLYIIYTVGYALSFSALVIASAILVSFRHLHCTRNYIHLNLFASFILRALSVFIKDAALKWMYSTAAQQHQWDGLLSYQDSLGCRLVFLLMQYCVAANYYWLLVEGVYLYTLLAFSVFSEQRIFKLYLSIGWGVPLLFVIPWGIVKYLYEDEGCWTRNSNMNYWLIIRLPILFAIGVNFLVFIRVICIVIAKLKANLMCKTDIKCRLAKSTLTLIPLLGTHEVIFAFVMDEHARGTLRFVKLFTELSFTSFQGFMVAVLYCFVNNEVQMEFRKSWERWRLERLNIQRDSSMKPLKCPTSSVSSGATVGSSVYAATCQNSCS

Rattus norvegicus [5] = assay: Suppression of cumulative food intake in lean Sprague-Dawley rat at 0.3 to 60 nmol/kg dosed daily for 2 days; type: functional, organism-based; settings: dose 0.3-60 nmol/kg, time 2.0 day
Rattus norvegicus [6] = assay: Suppression of body weight in Sprague-Dawley rat model of DIO at 10 nmol/kg dosed daily for 5 days; type: functional; settings: time 5 day
Suncus murinus [7] = assay: Improvement in glucose clearance in musk shrew at 10 nmol/kg, ip measured 20 to 60 mins following glucose administration by IPGTT method; type: functional, organism-based; settings: time 20-60 min
In short: (§1)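 Male musk shrews (~8 months, 60–65 g, n = 9), within-subject counterbalanced. Baseline tail glucose by glucometer, then IP drug or saline (1 mL/100 g); 30 min later IP glucose 2 g/kg, glucose read at 20, 40, 60 and 120 min.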

Rattus norvegicus [8] = assay: Effect on glucose clearance in Sprague-Dawley rat model of DIO at 10 nmol/kg dosed daily for 5 days; type: functional, organism-based; settings: time 5.0 day
[9] = target: T4, Neuropeptide Y receptor type 1 (Homo sapiens, UniProt P25929); assay: Agonist activity at human NPY1R expressed in HEK293 cells assessed as inhibition of adenosine-induced stimulation of cAMP accumulation by FRET assay; type: functional, cell-based
T4 sequence (P25929 whole entry): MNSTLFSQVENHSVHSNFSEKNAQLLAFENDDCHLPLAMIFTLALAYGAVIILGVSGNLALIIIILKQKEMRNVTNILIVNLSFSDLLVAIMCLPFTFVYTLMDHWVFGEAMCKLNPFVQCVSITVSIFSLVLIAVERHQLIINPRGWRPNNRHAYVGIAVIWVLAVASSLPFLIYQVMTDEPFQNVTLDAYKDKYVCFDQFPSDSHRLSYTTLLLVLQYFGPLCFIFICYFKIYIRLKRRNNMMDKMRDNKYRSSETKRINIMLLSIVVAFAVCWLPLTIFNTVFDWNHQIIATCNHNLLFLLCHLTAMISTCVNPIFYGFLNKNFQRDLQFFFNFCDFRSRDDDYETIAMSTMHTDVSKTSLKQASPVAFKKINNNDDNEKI

Pancreatic islet [10] = assay: Stimulation of glucose stimulated insulin secretion in rat pancreatic islets at 50 nM in presence of 10 mM glucose incubated for 60 mins; type: functional, tissue-based
Rattus norvegicus [11] = assay: Suppression of food intake in Sprague-Dawley rat model of DIO at 10 nmol/kg dosed daily for 5 days; type: functional, organism-based; settings: time 5.0 day
Rattus norvegicus [12] = assay: Suppression of blood glucose level in prediabetic Sprague-Dawley rat model of DIO assessed as reduction in post-dextrose bolus blood glucose at 10 nmol/kg dosed daily for 5 days by IPGTT method; type: functional, organism-based; settings: time 5.0 day
[13] = Intrinsic clearance in Sprague-Dawley rat liver microsomes at 30 uM in presence of NADPH by HPLC analysis; type: ADME, Microsome
[14] = Half life in Sprague-Dawley rat liver microsomes at 30 uM in presence of NADPH by HPLC analysis; type: ADME, Microsome
[15] = Toxicity in musk shrew assessed as induction of emesis at 10 to 60 nmol/kg, ip measured after 120 mins; type: organism-based; settings: suncus murinus, in vivo, 2 h, dose 10-60 nmol/kg
[16] = target: T5, Neuropeptide Y receptor type 2 (Homo sapiens) (UniProt P49146); assay: Agonist activity at human NPY2R expressed in HEK293 cells assessed as inhibition of adenosine-induced stimulation of cAMP accumulation in presence of NPY2-R antagonist […] by FRET assay; type: functional, cell-based
T5 sequence (whole entry): T2 sequence (P49146 whole entry)

Rattus norvegicus [17] = assay: Suppression of cumulative food intake in lean Sprague-Dawley rat at 10 to 20 nmol/kg dosed daily for 2 days relative to control; type: functional; settings: dose 10-20 nmol/kg, time 2 day
Pancreatic islet [18] = assay: Stimulation of glucose stimulated insulin secretion in rat pancreatic islets at 50 nM in presence of 3 mM glucose incubated for 60 mins; type: functional, tissue-based
Suncus murinus [19] = assay: Improvement in glucose clearance in musk shrew assessed as increase in plasma glucose clearing rate at 10 nmol/kg, ip measured 20 to 60 mins following glucose administration by IPGTT method; type: functional, organism-based; settings: time 20-60 min; in short: as §1
[20] = Toxicity in lean Sprague-Dawley rat assessed as induction at 0.3 to 60 nmol/kg dosed daily for 2 days by kaolin consumption assay; settings: in vivo, 48 h
[21] = target: T1, Glucagon-like peptide 1 receptor; assay: Agonist activity at human GLP-1R expressed in HEK293 cells assessed as stimulation of cAMP accumulation in presence of GLP-1R antagonist exendin9-39 by FRET assay; type: functional, cell-based
In short: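 HEK293 cells stably expressing human GLP-1R, transduced with H188 cAMP FRET reporter (16 h, MOI 25), read in SES (pH 7.4, 11 mM glucose, 0.1% BSA). Antagonist Ex(9–39) added 20 min before agonist. Excitation 435 nm; 485/535 emission ratio baseline-normalized, read in real time. Triplicate independent runs; EC50 by nonlinear regression of peak FRET values.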

Rattus norvegicus [22] = assay: Suppression of fasting blood glucose in Sprague-Dawley rat model of DIO at 10 nmol/kg dosed daily for 5 days; type: functional, organism-based; settings: time 5.0 day

CC[C@H](C)[C@H](NC(=O)C(Cc1ccccc1)NC(=O)[C@H](CC(C)C)NC(=O)[C@H](CCCNC(=N)N)NC(=O)[C@@H](NC(=O)[C@H](C)NC(=O)[C@H](CCC(=O)O)NC(=O)[C@H](CCC(=O)O)NC(=O)[C@H](CCC(=O)O)NC(=O)[C@H](CCSC)NC(=O)[C@H](CCC(N)=O)NC(=O)[C@H](CCCCN)NC(=O)[C@H](CO)NC(=O)[C@H](CC(C)C)NC(=O)[C@H](CC(=O)O)NC(=O)[C@H](CO)NC(=O)[C@@H](NC(=O)[C@H](Cc1ccccc1)NC(=O)[C@@H](NC(=O)CNC(=O)[C@H](CCC(N)=O)NC(=O)[C@H](CO)NC(=O)[C@@H](N)Cc1cnc[nH]1)[C@@H](C)O)[C@@H](C)O)C(C)C)C(=O)N[C@@H](CCC(=O)O)C(=O)N[C@@H](Cc1c[nH]c2ccccc12)C(=O)N[C@@H](CC(C)C)C(=O)N[C@@H](CCCCN)C(=O)N[C@@H](CC(N)=O)C(=O)N[C@@H](CCCNC(=N)N)C(=O)N[C@@H](Cc1cnc[nH]1)C(=O)N[C@@H](Cc1ccc(O)cc1)C(=O)N[C@@H](CC(C)C)C(=O)N[C@@H](CC(N)=O)C(=O)N[C@@H](CC(C)C)C(=O)N[C@H](C(=O)N[C@H](C(=O)N[C@@H](CCCNC(=N)N)C(=O)N[C@@H](CCC(N)=O)C(=O)N[C@@H](CCCNC(=N)N)C(=O)N[C@@H](Cc1ccc(O)cc1)C(=O)O)[C@@H](C)O)C(C)C (some centres undefined) (H-HSQGTFTSDLSKQMEEEAVRL[ξF]IEWLKNRHYLNLVTRQRY-OH)
EC50 [1]: 0.533 nM
EC50 (Glucagon receptor): > 3000 nM
IC50 [2]: 321 nM
IC50 [3]: 61 nM

H-HSQGTFTSDLSKQMEEWAVRLFIEWLKNGGPSRYYASLRRHYLNLVTRQRY-NH2
EC50 [1]: 2.3 nM
EC50 (Glucagon receptor): > 3000 nM
IC50 [2]: > 1000 nM
IC50 [3]: 25 nM

CC[C@H](C)[C@H](NC(=O)C(Cc1ccccc1)NC(=O)[C@H](CC(C)C)NC(=O)[C@H](CCCNC(=N)N)NC(=O)[C@@H](NC(=O)[C@H](C)NC(=O)[C@H](CCC(=O)O)NC(=O)[C@H](CCC(=O)O)NC(=O)[C@H](CCC(=O)O)NC(=O)[C@H](CCSC)NC(=O)[C@H](CCC(N)=O)NC(=O)[C@H](CCCCN)NC(=O)[C@H](CO)NC(=O)[C@H](CC(C)C)NC(=O)[C@H](CC(=O)O)NC(=O)[C@H](CO)NC(=O)[C@@H](NC(=O)[C@H](Cc1ccccc1)NC(=O)[C@@H](NC(=O)CNC(=O)[C@H](CCC(N)=O)NC(=O)[C@H](CO)NC(=O)[C@@H](N)Cc1cnc[nH]1)[C@@H](C)O)[C@@H](C)O)C(C)C)C(=O)N[C@@H](CCC(=O)O)C(=O)N[C@@H](Cc1c[nH]c2ccccc12)C(=O)N[C@@H](CC(C)C)C(=O)N[C@@H](CCCCN)C(=O)N[C@@H](CC(N)=O)C(=O)NCC(=O)NCC(=O)N1CCC[C@@H]1C(=O)N[C@@H](CO)C(=O)N[C@@H](CCCNC(=N)N)C(=O)N[C@@H](Cc1cnc[nH]1)C(=O)N[C@@H](Cc1ccc(O)cc1)C(=O)N[C@@H](CC(C)C)C(=O)N[C@@H](CC(N)=O)C(=O)N[C@@H](CC(C)C)C(=O)N[C@H](C(=O)N[C@H](C(=O)N[C@@H](CCCNC(=N)N)C(=O)N[C@@H](CCC(N)=O)C(=O)N[C@@H](CCCNC(=N)N)C(=O)N[C@@H](Cc1ccc(O)cc1)C(=O)O)[C@@H](C)O)C(C)C (some centres undefined)
EC50 ([1]; hek293): 0.24 nM
EC50 ([4]; hek293): 0.12 nM
EC50 (Glucagon receptor; hek293): 30 nM
IC50 ([2]; cho-k1): 27.5 nM
IC50 ([3]; hek293): 32 nM

H-H[dS]QGTFTSDLSKYLEEEAVREFIAWLKNGGPSRHYLNLVTRQRY-NH2
Activity (Rattus norvegicus [5]): Dose-dependent effect
EC50 [1]: 0.33 nM
Activity (Rattus norvegicus [6]): 5%
EC50 [4]: 0.48 nM
Activity (Suncus murinus [7]): Active
Activity (Rattus norvegicus [8]): Active
IC50 [9]: 27 nM
Activity (Pancreatic islet [10]): Active
Activity (Rattus norvegicus [11]): Active
EC50 (Glucagon receptor): > 3000 nM
Activity (Rattus norvegicus [12]): Active
microsomal CLint at 30 µM [13]: 32.5 µL/min/mg
half-life at 30 µM [14]: 2.27 h
Activity [15]: Non-Toxic
Activity [16]: inactive
Activity (Rattus norvegicus [17]): 71.4%
Activity (Pancreatic islet [18]): inactive
Activity (Suncus murinus [19]): Active
Activity [20]: Non-Toxic
IC50 [2]: 113 nM
Activity [21]: inactive
Activity (Rattus norvegicus [22]): Active
IC50 [3]: 10 nM

H-HSQGTFTSDLSKQMEEEAVRLFIEWLKNRYYASLRRHYLNLVTRQRY-NH2
IC50 [9]: 82 nM
EC50 (Glucagon receptor): > 3000 nM
IC50 [2]: > 1000 nM
